KCNK9 inh: KCNK9 potassium channel inhibitors, primary screen, HEK293 cells, thallium flux | AID 488922, 2010 | B-score at 10 µM | actives 1.2% (n = 310,000) | FluxOR thallium flux fluorescence; stronger effect = lower value;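 active = ratio B-score over 3 SD below the library mean, with starting fluorescence within 5 SD of its mean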;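 note: negative B-score means less thallium flux so channel inhibition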
KCNQ1 inh: inhibitors of human KCNQ1 channel, primary screen, cell-based, thallium flux, high-throughput; Potassium voltage-gated channel subfamily KQT member 1 (Homo sapiens), P51787; CHO-K1 KCNQ1, FluxOR thallium flux fluorescence; stronger effect = higher value; B-score at 10 µM; actives 1.3% (n = 310,000);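 active = compounds whose thallium flux B-score, printed positive for inhibition, exceeds three library SD while starting fluorescence stays within three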;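 note: channel opened by potassium depolarization with thallium stimulus after 20 min compound exposure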
KCNK3 inh: human KCNK3 channel inhibitors, primary screen, CHO cells, FluxOR thallium flux, B-score; actives 0.84% (n = 340,000); Potassium channel subfamily K member 3 (Homo sapiens), O14649; FluxOR fluorescence; stronger effect = lower value; B-score at 10 µM;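 active = B-score under library mean minus 4 SD, starting fluorescence ratio at most library mean plus 5 SD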;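 note: more negative B-score means stronger inhibition of thallium flux through KCNK3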
hERG rescue: hERG rescue from dofetilide block, primary screen, cell-based, CHO-hERG, FluxOR thallium flux, dofetilide IC70; actives 0.51% (n = 310,000); Voltage-gated inwardly rectifying potassium channel KCNH2 (Homo sapiens), Q12809; activation (rescue from dofetilide block), less the hit threshold, % at 10 µM; dofetilide IC70 present;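 active = activation above the mean of controls blocked by dofetilide plus 5 SD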;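 note: thallium influx through hERG after potassium depolarization seen as dye fluorescence rise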
Kir21 inh: inhibitors of mouse Kir2.1 inward-rectifier potassium channel; Inward rectifier potassium channel 2 (Mus musculus), P35561; HEK293-Kir2.1, FluxOR thallium flux fluorescence; stronger effect = lower value; B-score at 10 µM; actives 0.85% (n = 310,000); AID 1672, 2009;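 active = fluorescence ratio B-score at or below minus 3 SD of library scores, with starting-brightness B-score within 2 SD, cut at about -4.2 in these data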;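 note: channel flux triggered by added potassium and thallium sulfate stimulus; B-score of peak minus minimum fluorescence over baseline after thallium stimulus; more negative B-score means stronger Kir2.1 block with less thallium influx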
KCNQ1 act: potentiators or activators of KCNQ1 channel, primary screen, cell-based, thallium flux, high-throughput; B-score at 10 µM; AID 2648, 2010; actives 0.35% (n = 310,000); CHO-K1 KCNQ1, thallium flux FluxOR fluorescence; stronger effect = higher value; Potassium voltage-gated channel subfamily KQT member 1 (Homo sapiens), P51787;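 active = fluorescence ratio B-score, a plate-corrected score, at least three library SD, with initial intensity B-score within 5 SD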
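Medium – assay buffer, equal DMSO in all wells · Material – CHO-K1 cell line with stable KCNQ1 potassium channel expression · Signal – kinetic FluxOR thallium fluorescence, 10-s 1-Hz baseline, 110-s post-stimulus read · Compound – single concentration per compound, DMSO matched to controls · Schedule – 37 °C overnight plating, 90-min dark dye load, 20-min compound pretreatment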
KCNQ1 inh valid: KCNQ1 potassium channel inhibitors, confirmation, cell-based, Tl flux, duplicate; shares compounds with KCNQ1 inh; KCNQ1 cell line, FluxOR thallium flux fluorescence; inhibition, % at 10 µM; actives 93% (n = 1,600); AID 588353, 2011;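 active = primary screen active, with duplicate mean exceeding buffer control mean plus 3 SD of buffer wells, cut at about 28% in these data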
CHO KCNQ1 ctr: thallium flux effects in parental CHO cells, counter-screen for KCNQ1 inhibitor project, cell-based, Tl flux. shares compounds with KCNQ1 inh. parental CHO-K1, FluxOR thallium flux fluorescence ratio; stronger effect = lower value; zero means no signal rise above baseline. fluorescence ratio (Tl flux) at 10 µM. actives 21% (n = 1,600). AID 588366, 2011;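 active = mean of duplicate thallium-flux fluorescence ratios in parental host cells more than 5 SD below the buffer control mean, cut at about 0.38 in these data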;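 note: ratio is peak minus minimum fluorescence divided by baseline fluorescence; actives read low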
KCNQ1 ephys val: KCNQ1 channel inhibitors, confirmation, orthogonal assay, cell-based, automated electrophysiology. AID 624120, 2012. KCNQ1-CHO cells, automated patch clamp current. shares compounds with KCNQ1 inh. actives 20% (n = 490). calls only at 10 µM;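 active = KCNQ1 current drop exceeding 3 SD of negative control wells, seen in both duplicate runs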;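 note: steady state current during a 2 s step from -80 to +40 mV; negative values mean current inhibition and positive values mean potentiation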
KCNQ2 inh: KCNQ2 channel inhibition, selectivity assay for KCNQ1 inhibitor project, cell-based; KCNQ2 cells, FluxOR thallium flux fluorescence; inhibition, % at 10 µM; shares compounds with KCNQ1 inh; AID 651746, 2012; actives 71% (n = 1,600);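 active = mean percent inhibition of the KCNQ2 thallium signal more than 5 SD above the buffer-only control wells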;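 note: KCNQ2 expressed in CHO cells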
Target sequence (O88943 whole entry, looked up): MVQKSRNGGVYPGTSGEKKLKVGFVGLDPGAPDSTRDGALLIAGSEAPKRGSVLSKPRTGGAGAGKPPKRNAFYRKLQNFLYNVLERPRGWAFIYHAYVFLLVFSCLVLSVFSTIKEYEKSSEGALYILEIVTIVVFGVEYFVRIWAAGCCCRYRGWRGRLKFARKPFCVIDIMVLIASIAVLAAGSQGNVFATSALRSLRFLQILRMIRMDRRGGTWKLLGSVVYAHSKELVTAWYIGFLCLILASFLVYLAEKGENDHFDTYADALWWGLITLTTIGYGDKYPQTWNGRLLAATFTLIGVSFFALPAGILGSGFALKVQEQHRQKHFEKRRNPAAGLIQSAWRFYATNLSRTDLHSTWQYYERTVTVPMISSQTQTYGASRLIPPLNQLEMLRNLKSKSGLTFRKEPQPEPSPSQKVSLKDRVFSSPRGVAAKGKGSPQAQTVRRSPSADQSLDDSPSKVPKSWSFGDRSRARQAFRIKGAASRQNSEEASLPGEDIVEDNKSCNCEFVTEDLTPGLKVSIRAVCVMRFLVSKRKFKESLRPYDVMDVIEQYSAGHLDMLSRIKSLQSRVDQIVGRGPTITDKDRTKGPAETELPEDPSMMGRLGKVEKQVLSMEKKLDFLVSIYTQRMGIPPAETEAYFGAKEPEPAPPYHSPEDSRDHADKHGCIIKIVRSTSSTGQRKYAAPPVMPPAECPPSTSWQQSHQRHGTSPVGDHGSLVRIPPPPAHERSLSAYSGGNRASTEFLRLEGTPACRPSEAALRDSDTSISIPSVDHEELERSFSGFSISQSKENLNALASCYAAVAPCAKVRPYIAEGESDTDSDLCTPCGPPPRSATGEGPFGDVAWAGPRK
KCNQ1-KCNE1 inh: KCNQ1/KCNE1 channel inhibition, selectivity assay for KCNQ1 inhibitor project, CHO-K1 cells, thallium flux, FluxOR | shares compounds with KCNQ1 inh | FluxOR thallium flux fluorescence | inhibition, % at 10 µM | actives 77% (n = 1,600) | AID 652147, 2013;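 active = mean percent inhibition of duplicate wells above the buffer-only control mean plus 3 SD of those controls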
KCNK9 block conf: KCNK9 potassium channel inhibitors, confirmation, HEK293 cells, thallium flux, duplicate; shares compounds with KCNK9 inh; inhibition, % at 10 µM; actives 43% (n = 4,900); FluxOR thallium flux fluorescence;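 active = thallium signal inhibited by more than 5 SD of the compound-free buffer control wells, on both duplicate plates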
Kir21 sel: mouse Kir2.1 channel inhibition, confirmation, selectivity assay for KCNK9 modulator project, cell-based, HEK293, thallium flux; shares compounds with KCNK9 inh; Kir2.1 cells, FluxOR thallium flux fluorescence; inhibition, % at 10 µM; actives 4% (n = 4,900); AID 492993, 2010;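 active = thallium signal drop more than 5 SD beyond the mean of the no-compound control wells, seen in both duplicate plates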;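 note: signal is fluorescence rise after thallium addition divided by baseline fluorescence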
KCNK9 uninduced: thallium flux in non-induced HEK293 cells, confirmation, counter-screen for KCNK9 inhibitor project, cell-based, second counter screen, non-induced KCNK9-HEK293; shares compounds with KCNK9 inh; inhibition, % at 10 µM; actives 40% (n = 4,900); FluxOR thallium flux; AID 492997, 2010;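 active = thallium signal drop beyond 5 SD of the untreated control mean, on both duplicate plates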
Each line names hits and unclear results; the compound was inactive in the other large screens (follow-up assays come after a bar, where shown). Only some compounds are listed: those with a hit (about 3.7% of all), similar ones and a draw of the others.

CN(CC1CCCN(CCc2cccc(C(F)(F)F)c2)C1)C(=O)c1cc2ccccc2o1 (stereo not drawn)	none | KCNK9 block conf inactive | Kir21 sel inactive | KCNK9 uninduced inactive
CN(C)S(=O)(=O)c1cccc(NC(=O)CN2C(=O)NC(Cc3ccccc3)C2=O)c1 (stereo not drawn)	none (no result: KCNK9 inh, KCNQ1 inh, hERG rescue, Kir21 inh, KCNQ1 act)
CCC(CC)NC(=O)Nc1ccc(F)c(Cl)c1	KCNK9 inh -8.6, KCNQ1 inh 9 | KCNQ1 inh valid 44 | CHO KCNQ1 ctr inactive | KCNQ2 inh inactive | KCNQ1-KCNE1 inh 62% | KCNK9 block conf 44% | Kir21 sel inactive | KCNK9 uninduced inactive
Cc1ccc(CNC(=O)c2ccc(CS(=O)(=O)c3ccccc3)o2)cc1	none
CCCCn1c(/N=C/c2ccc(N(C)C)cc2)nc2ccccc21	KCNK9 inh -12, KCNQ1 inh 11, KCNK3 inh -11 | KCNQ1 inh valid 170 | CHO KCNQ1 ctr 0.3 | KCNQ2 inh 135% | KCNQ1-KCNE1 inh 94% | KCNK9 block conf 30% | Kir21 sel inactive | KCNK9 uninduced 55%
O=C(Nc1ccccc1Cl)c1sccc1-c1ccccc1	KCNK9 inh -9.7, KCNQ1 inh 6 | KCNQ1 inh valid active | CHO KCNQ1 ctr 0.35 | KCNQ2 inh inactive | KCNQ1-KCNE1 inh inactive | KCNK9 block conf 34% | Kir21 sel inactive | KCNK9 uninduced 30%
COC(=O)c1sc(-c2ccc(C(C)(C)C)cc2)cc1NC(=O)CCC(=O)O	none | KCNK9 block conf inactive | Kir21 sel inactive | KCNK9 uninduced inactive
Cc1cc(Cl)ccc1OC(C)C(=O)Nc1ccccc1N1CCOCC1 (stereo not drawn)	KCNK9 inh -9.3, KCNQ1 inh 6 | KCNQ1 inh valid 88 | CHO KCNQ1 ctr 0.32 | KCNQ2 inh 101% | KCNQ1-KCNE1 inh 140% | KCNK9 block conf 38% | Kir21 sel 44% | KCNK9 uninduced 46%

High-throughput results deposited in PubChem BioAssay by Johns Hopkins Ion Channel Center.
